Among the data in BindingDB's records for doi:10.1016/j.bmcl.2012.10.080 (University of California, 2012) are IC50 values, retold here.

Molecules are shown by their SMILES.

The target in the experiment is T1, Phospholipase A2, membrane associated (Homo sapiens, UniProt P14555).
T1 sequence (P14555 whole entry): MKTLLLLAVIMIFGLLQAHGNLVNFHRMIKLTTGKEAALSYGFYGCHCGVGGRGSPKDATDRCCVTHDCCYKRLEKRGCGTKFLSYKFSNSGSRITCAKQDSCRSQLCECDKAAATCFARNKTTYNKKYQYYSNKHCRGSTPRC
Nature of the experiment: Inhibition of sPLA2-IIA (unknown origin)-integrin alphaVbeta3 interaction in human K562 cells pretreated for 30 mins to immobilized sPLA2 before adding cells by phosphatase assay. Summed up: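 Wells coated with sPLA2-IIA and blocked with BSA were preincubated with compound (10 to 500 μM) for 30 min. Integrin αvβ3-transfected K562 erythroleukemia cells were then added for 1 h at 37 °C, and bound cells were quantified by phosphatase assay. IC50 and maximum inhibition were derived from dose-response experiments.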

What is called IC50 is the concentration that inhibits the measured activity by half. Consider `Cc1nc(NC(=O)c2ccccc2)sc1-c1cc(C(=O)NCC(=O)O)[nH]n1`, for which the IC50 amounted to 241 µM.
